Laboratory results as given in PubChem BioAssay.
The source made the active and inactive calls.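 Rule for the calls, unless noted: active = inhibition at or above 50% relative to wild type and mutant plate controls; inactive = inhibition below 50%.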

Legend:
[1] = inhibitors of TNFa-induced NFkB p65 translocation, primary screen, imaging, HUVEC, MLSMR starter and 10KST1 sets (AID 438;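 active = inhibition above 20% together with a positive visual image hit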;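 note: compound added about 3h40 before a 20 min TNFalpha stimulation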;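 for inhibition: signal is the nuclear over cytoplasmic p65 intensity ratio per well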); details: HUVEC TNFa-induced p65 nuclear translocation; cell count: measured here: nuclei count (cytotoxicity indicator), at 2.08 µM; inhibition: at 2 µM, stronger effect = higher value, 0% TNFa-plus-vehicle, 100% no-TNFa wells
[2] = endothelial E-selectin expression blockers – imaging, HUVEC, immunofluorescence, MLSMR starter and 10KST1 sets, primary screen (AID 487;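 active = visually confirmed hit in the image check and inhibition above 20%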;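 for inhibition: signal is fraction of cell area covered by stained E-selectin grains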;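 for nuclei count: 100% = median nuclei count of all wells on the same plate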); details: HUVEC TNFalpha-induced E-selectin immunofluorescence imaging, at 2 µM; inhibition: stronger effect = higher value; nuclei count: measured here: cell number, toxicity
[3] = Primary imaging screen for DUSP6 inhibitors that restore phospho-Erk in transfected HeLa cells, chemical complementation (AID 609;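 active = compounds giving at least 50% inhibition in the cell-based MKP-3 phosphatase rescue imaging test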;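 for inhibition: phospho-Erk level distribution per well compared with pooled transfected vehicle control wells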); details: HeLa MKP-3 transfected, phospho-Erk imaging KS statistic, at 10 µM, cells stimulated with TPA for 15 min
[4] = target: Dual specificity protein phosphatase 6 (Homo sapiens) (UniProt Q16828); experiment: as above; details: HeLa MKP-3 transfected, phospho-Erk imaging KS statistic; at 10 µM; stronger effect = higher value; cells stimulated with TPA for 15 min
Dual specificity protein phosphatase 6 (Homo sapiens), sequence (Q16828 whole entry, looked up): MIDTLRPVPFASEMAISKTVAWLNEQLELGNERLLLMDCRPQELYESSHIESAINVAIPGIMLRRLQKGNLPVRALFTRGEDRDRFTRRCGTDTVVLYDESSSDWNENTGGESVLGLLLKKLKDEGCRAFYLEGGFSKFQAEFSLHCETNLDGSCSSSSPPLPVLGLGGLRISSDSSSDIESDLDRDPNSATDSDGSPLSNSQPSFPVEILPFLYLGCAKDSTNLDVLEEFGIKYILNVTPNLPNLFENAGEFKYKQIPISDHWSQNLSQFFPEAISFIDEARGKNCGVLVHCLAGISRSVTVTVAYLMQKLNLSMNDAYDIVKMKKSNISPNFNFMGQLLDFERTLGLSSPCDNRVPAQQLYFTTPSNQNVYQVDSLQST

[5] = target: Voltage-gated potassium channel subunit beta-2 (Rattus norvegicus) (UniProt P62483); experiment: inhibitors of rat Kvbeta2 reductase activity – biochemical, NADPH fluorescence, primary screen (AID 622;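 active = fluorescence slope higher than the sample average by over 3 SD, cut at about -0.22 in these data, passing the limit was not always enough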;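 note: slope of raw intensity against log time taken from 70 to 1610 s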); details: recombinant KvBeta, 4-cyanobenzaldehyde reduction, at 10 µM, stronger effect = higher value
Voltage-gated potassium channel subunit beta-2 (Rattus norvegicus), sequence (P62483 whole entry, looked up): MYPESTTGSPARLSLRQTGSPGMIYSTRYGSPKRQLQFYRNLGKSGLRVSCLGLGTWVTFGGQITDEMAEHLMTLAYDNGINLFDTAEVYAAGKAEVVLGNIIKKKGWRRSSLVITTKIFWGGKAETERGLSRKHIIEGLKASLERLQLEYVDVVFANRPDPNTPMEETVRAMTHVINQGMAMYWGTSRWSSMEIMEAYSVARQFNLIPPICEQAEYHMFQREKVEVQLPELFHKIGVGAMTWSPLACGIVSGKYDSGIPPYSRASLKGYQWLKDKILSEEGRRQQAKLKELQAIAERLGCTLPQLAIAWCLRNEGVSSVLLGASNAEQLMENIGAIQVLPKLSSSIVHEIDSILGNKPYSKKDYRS

[6] = target: Voltage-gated potassium channel subunit beta-2 (Rattus norvegicus) (UniProt P62483); experiment: enhancers of rat Kvbeta2 NADPH turnover – biochemical, NADPH fluorescence, primary screen (AID 623;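 active = NADPH fluorescence slope more negative than the mean of all samples by about 3 SD, 99.7% confidence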;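 note: fluorescence intensity change per second fitted from 20 to 320 s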); details: Recombinant KvBeta, NADPH fluorescence decrease slope, 10 min; at 10 µM; stronger effect = lower value
[7] = target: Muscarinic acetylcholine receptor M4 (Homo sapiens) (UniProt P08173); experiment: M4-linked GIRK flux change, two-sided – cell-based, HEK293 M4/GIRK, thallium flux, BTC-AM, M4 allosteric agonist project, primary screen (AID 625;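 active = fluorescence slope after compound addition differing from the mean of all tested samples at 99.7% confidence, mostly higher but some lower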;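 note: thallium influx through GIRK channels coupled to M4 in HEK293 cells with BTC-AM dye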); details: at 10 µM, actives lie on both sides
Muscarinic acetylcholine receptor M4 (Homo sapiens), sequence (P08173 whole entry, looked up): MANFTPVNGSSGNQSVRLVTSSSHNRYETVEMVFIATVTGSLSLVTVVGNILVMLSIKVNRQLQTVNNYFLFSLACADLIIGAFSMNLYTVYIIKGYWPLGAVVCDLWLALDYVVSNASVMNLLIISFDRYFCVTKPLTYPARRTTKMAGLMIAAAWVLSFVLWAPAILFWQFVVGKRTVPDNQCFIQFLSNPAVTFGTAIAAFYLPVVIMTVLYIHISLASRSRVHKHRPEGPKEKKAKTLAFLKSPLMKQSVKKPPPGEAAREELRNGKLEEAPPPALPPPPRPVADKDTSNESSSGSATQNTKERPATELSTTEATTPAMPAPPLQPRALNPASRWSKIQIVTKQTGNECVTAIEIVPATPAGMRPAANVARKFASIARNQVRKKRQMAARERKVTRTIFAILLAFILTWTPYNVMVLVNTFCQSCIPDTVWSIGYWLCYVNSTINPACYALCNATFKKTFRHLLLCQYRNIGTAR
Procedure, shortened: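 System: HEK293 cells with M4 receptor and GIRK channels | Incubation: Cells overnight at 37 °C, BTC-AM loading 1 h, reads 2 min total | Technique: Kinetic BTC-AM fluorescence sampled at 1 Hz, 10 s pre-addition baseline | Measure: Post-addition slope, 15–24 s, of baseline-normalized fluorescence | Control set: Carbachol positive, DMSO negative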

[8] = inhibitors of larval lipid processing in zebrafish, primary screen, whole organism, PED6 fluorescence, gall bladder and intestine (AID 686;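 active = a full or partial loss of lipid-probe fluorescence in the fish gall bladder, intestine or both, judged by eye; inactive = no fluorescence loss, or compound toxic to the fish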;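 note: larvae 5 to 7 days old with five fish per well; signal comes from phospholipase A2 cleavage of quenched PED6 carried via bile; overnight exposure to compound and PED6 before scoring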); details: Zebrafish larvae PED6 lipid processing, fluorescence scoring; screened at 20 µM (by protocol)
Procedure, shortened: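 Test system – live zebrafish larvae aged 5-7 days, whole organism · Buffer or medium – E3 fish medium · Reagent – quenched phospholipase substrate PED6, 100 nM final, ingested by larvae · Doses – 20 µM single dose · Incubation – overnight compound and PED6 incubation · Technique – visual fluorescence microscopy scoring of gall bladder, gut · Read-out basis – visual per-well fluorescence inhibition score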

[9] = loss of swimming-algae plug formation – whole organism, Chlamydomonas reinhardtii, WT vs cilia-less mutant, absorbance, 96-well, primary screen (AID 463189); details: Chlamydomonas reinhardtii gravitaxis, OD600 absorbance, 2 days; at 10 µM; stronger effect = higher value;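 note: 0% = wild type cc124 cells in DMSO and 100% = ciliumless bld1 mutant cells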
[10] = measured here: cell density z-score
[11] = measured here: nuclear c-Myc green intensity z-score
[12] = measured here: nuclear pErk red intensity z-score, stronger effect = higher value

Compound	cell count [1]	inhibition [1]	inhibition [2]	nuclei count [2] [%]	z-score [3, 10]	z-score [3, 11]	z-score [3, 12]	inhibition [4]	fluorescence slope [5]	NADPH fluorescence slope [6]	fluorescence slope [7]	outcome [8]	inhibition [9]
CC(NC(=O)NCCCn1ccnc1)(C(F)(F)F)C(F)(F)F	679	2.1% (inactive)	-67.3% (inactive)	166	-0.846	-0.74	0.188	-13.3% (inactive)	-0.438 (inactive)	-5.8e-05 (inactive)	0.005 (inactive)	inactive	0.921% (inactive)
CCOC(=O)c1c(N)sc(=S)c2c1CCC2	618	-6.2% (inactive)	-92.1% (inactive)	139	0.668	-0.746	-1.03	-11.4% (inactive)	-0.467 (inactive)	-0.000294 (inactive)	0.00293 (inactive)	inactive	15% (inactive)
CCCCCOC(=O)C(C)c1c(C)[nH]c(=S)[nH]c1=O (stereo unspecified)	628	-1.4% (inactive)	-25.9% (inactive)	158	-0.614	-0.028	2.51	1.04% (inactive)	-0.47 (inactive)	-8.1e-05 (inactive)	0.00582 (inactive)	inactive	-3.91% (inactive)
CC(C)C(=O)N1CCN(c2nc(-c3ccccc3)c3c(c2C#N)CC(C)(C)OC3)CC1	607	-3.4% (inactive)	-9.6% (inactive)	163	0.152	0.868	-0.257	-2.29% (inactive)	-0.366 (inactive)	-2.4e-05 (inactive)	0.00797 (inactive)	inactive	26.8% (inactive)
COC(=O)c1c(C)[nH]c(C(=O)OCc2ccc(F)cc2)c1C	693	-3.8% (inactive)	50.5% (inactive)	160	-0.559	-1.43	-0.0192	7.21% (inactive)	-0.461 (inactive)	-1.9e-05 (inactive)	0.00635 (inactive)	inactive	80.6% (active)
CCCOc1ccccc1C(=O)NCCCC(=O)O	697	10.3% (inactive)	-31.2% (inactive)	137	0.264	0.35	-1.68	1.63% (inactive)	-0.447 (inactive)	-6.8e-05 (inactive)	0.00573 (inactive)	inactive	23.9% (inactive)
Cc1[nH]nc(-c2ccc(O)cc2O)c1Oc1ccccc1	565	-2.3% (inactive)	-110% (inactive)	175	1.43	-0.0429	-0.868	15.9% (inactive)	-0.433 (inactive)	-7e-05 (inactive)	0.00505 (inactive)	inactive	9.24% (inactive)
COc1ccc(-n2ncc3c(N4CCC(C(N)=O)CC4)ncnc32)cc1	602	-18.6% (inactive)	-114% (inactive)	159	0.0865	1.24	-0.312	13.4% (inactive)	-0.385 (inactive)	-6.8e-05 (inactive)	0.00675 (inactive)	inactive	-0.327% (inactive)
CN1CC2(C)CN(C(c3ccccc3)c3ccccc3)CC(C)(C1)C2O (stereo unspecified)	529	-8.9% (inactive)	-136% (inactive)	154	1.6	-0.0767	-1.37	3.42% (inactive)	-0.479 (inactive)	-8.8e-05 (inactive)	0.00415 (inactive)	inactive	-0.999% (inactive)
CCc1nc2n[nH]c(N)c2c2c1CSC(C)(C)C2	644	-0.8% (inactive)	-44.1% (inactive)	168	-1.43	0.647	2.27	-15% (inactive)	-0.458 (inactive)	-5.1e-05 (inactive)	0.00446 (inactive)	inactive	12.1% (inactive)
C=CCNc1nc(N2CCOCC2)c(C#N)c2c1CN(C)CC2	600	-5.7% (inactive)	-83.6% (inactive)	138	0.63	-0.71	0.0349	9.07% (inactive)	-0.417 (inactive)	-9.1e-05 (inactive)	0.00406 (inactive)	inactive	1.91% (inactive)
C=CCNc1nc(N2CCCCC2)c(C#N)c2c1CN(Cc1ccccc1)CC2	504	-15.8% (inactive)	-82.3% (inactive)	127	0.348	-0.299	-0.89	-9.53% (inactive)	-0.473 (inactive)	-5.4e-05 (inactive)	0.00373 (inactive)	inactive	0.584% (inactive)
CCOC(=O)C(C)Oc1ccc2c(C)cc(=O)oc2c1C(C)=O (stereo unspecified)	708	3.9% (inactive)	-13.3% (inactive)	198	-0.905	0.873	1.56	1.98% (inactive)	-0.459 (inactive)	-4.7e-05 (inactive)	0.00606 (inactive)	inactive	3.24% (inactive)
CCCc1nc2n[nH]c(N)c2c2c1COC(C)(C)C2	597	-4% (inactive)	-13.2% (inactive)	168	-0.7	-1.13	1.4	-11.9% (inactive)	-0.369 (inactive)	-3.1e-05 (inactive)	0.00478 (inactive)	inactive	10.6% (inactive)
Cn1c(=O)c2c(nc(N3CCC(C(N)=O)CC3)n2CCSc2nc3ccccc3s2)n(C)c1=O	657	-10.1% (inactive)	-52% (inactive)	183	0.335	0.459	-0.422	7.42% (inactive)	-0.431 (inactive)	-6.4e-05 (inactive)	0.00515 (inactive)	inactive	21.2% (inactive)
COC(=O)c1sc(NC(=O)c2oc3ccccc3c2C)nc1C	594	-0.2% (inactive)	-146% (inactive)	150	0.222	-0.561	-0.214	25.8% (inactive)	-0.269 (inactive)	-4e-05 (inactive)	0.00832 (inactive)	inactive	-10.3% (inactive)
Cc1cc(O)ccc1-c1cnc2ccccc2n1	695	2% (inactive)	-163% (inactive)	166	-0.391	1.61	0.545	-6.06% (inactive)	-0.482 (inactive)	-6.2e-05 (inactive)	0.00527 (inactive)	inactive	-11.2% (inactive)
O=C(NCC(F)(F)F)Nc1nnc(C(F)(F)F)s1	731	2.9% (inactive)	-80.8% (inactive)	166	-0.948	-0.154	0.77	27.5% (inactive)	-0.429 (inactive)	-5.4e-05 (inactive)	0.00508 (inactive)	inactive	-1.99% (inactive)
C/C(=N\O)c1c(C)c2ccccc2n1C	553	-7.3% (inactive)	-33% (inactive)	155	0.633	-0.875	0.794	11.9% (inactive)	-0.374 (inactive)	-3.2e-05 (inactive)	0.00461 (inactive)	inactive	15.1% (inactive)
Cn1c(Cl)nc2c1c(=O)n(Cc1cccc(Br)c1)c(=O)n2C	691	-8.5% (inactive)	-97.4% (inactive)	169	-1.75	0.296	0.815	3.97% (inactive)	-0.507 (inactive)	-1.8e-05 (inactive)	0.00593 (inactive)	inactive	-10.8% (inactive)
N#Cc1nc(COc2ccc(Cl)cc2)oc1N1CCN(Cc2ccccc2)CC1	489	-3% (inactive)	-24.2% (inactive)	139	-0.636	0.047	1.31	-2.29% (inactive)	-0.411 (inactive)	-5.4e-05 (inactive)	0.00907 (inactive)	inactive	3.53% (inactive)
C=CCN=C(C)C1=C(O)CCC1=O	637	3.3% (inactive)	-33.6% (inactive)	116	-0.646	0.913	-0.284	-2.09% (inactive)	-0.445 (inactive)	-6.8e-05 (inactive)	0.0054 (inactive)	inactive	11.3% (inactive)
Cn1c(Cn2cnc3ccccc32)nc2ccccc21	543	0.2% (inactive)	22% (inactive)	78.7	1.23	-0.835	-0.272	-3.95% (inactive)	-0.431 (inactive)	9.8e-06 (inactive)	0.00479 (inactive)	inactive	23% (inactive)
N#Cc1c(NCCCO)nc(-c2ccccc2)c2c1CCCC2	598	-4.5% (inactive)	-60.9% (inactive)	154	-0.266	0.00477	1.17	-0.233% (inactive)	-0.435 (inactive)	-0.000107 (inactive)	0.00541 (inactive)	inactive	0.512% (inactive)
O=C(O)C1[C@H]2C(=O)N(Cc3cccs3)C[C@]23C=C[C@H]1O3 (stereo partly specified)	598	-10.3% (inactive)	-12.8% (inactive)	189	0.152	1.12	-0.313	6.04% (inactive)	-0.481 (inactive)	-8e-05 (inactive)	0.00643 (inactive)	inactive	-4.98% (inactive)
Cc1nnc(SCC(=O)N2CCOCC2)c2ccccc12	489	7.8% (inactive)	-38.5% (inactive)	135	0.531	1.47	0.934	1.63% (inactive)	-0.534 (inactive)	-0.000118 (inactive)	0.00485 (inactive)	inactive	-5.11% (inactive)
O=c1c2sc3nc(N4CCOCC4)c4c(c3c2ncn1Cc1ccco1)CCCC4	502	2.3% (inactive)	-62.8% (inactive)	143	-0.769	-0.213	0.589	21.8% (inactive)	-0.369 (inactive)	-1.9e-05 (inactive)	0.00575 (inactive)	inactive	30% (inactive)
